Reference: ChEMBL document CHEMBL1146995, “Aza-retinoids as novel retinoid X receptor-specific agonists” (Bioorg Med Chem Lett, 2006)

What was measured:
[1] = molecular target: T1, Retinoic acid receptor RXR-gamma (Homo sapiens, UniProt P48443); assay: Transactivation of RXRgamma in CV1 cells by cotransfection assay; type: functional, cell-based, CV-1
T1 sequence (P48443 whole entry): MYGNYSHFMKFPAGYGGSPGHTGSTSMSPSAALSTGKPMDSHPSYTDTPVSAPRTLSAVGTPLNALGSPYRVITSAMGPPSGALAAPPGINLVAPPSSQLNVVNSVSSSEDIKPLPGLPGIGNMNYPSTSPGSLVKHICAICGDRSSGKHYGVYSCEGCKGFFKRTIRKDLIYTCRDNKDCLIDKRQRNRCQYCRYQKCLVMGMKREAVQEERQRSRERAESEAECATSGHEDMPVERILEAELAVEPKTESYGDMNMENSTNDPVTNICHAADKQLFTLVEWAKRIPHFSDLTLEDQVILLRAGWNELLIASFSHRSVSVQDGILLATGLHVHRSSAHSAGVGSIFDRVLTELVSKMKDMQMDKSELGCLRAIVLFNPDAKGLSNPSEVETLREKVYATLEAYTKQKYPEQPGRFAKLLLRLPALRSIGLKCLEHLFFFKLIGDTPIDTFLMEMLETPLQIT
Outline: (§1)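 EC50 taken from a full dose–response curve. Retinoid activity was normalized to the response to ATRA (all-trans retinoic acid). Potency (EC50) is the retinoid concentration that gives 50% of the maximal observed response.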

[2] = molecular target: T2, Retinoic acid receptor RXR-alpha (Homo sapiens, UniProt P19793); assay: Transactivation of RXRalpha in CV1 cells by cotransfection assay; type: functional, cell-based, CV-1; outline: as §1
T2 sequence (P19793 whole entry): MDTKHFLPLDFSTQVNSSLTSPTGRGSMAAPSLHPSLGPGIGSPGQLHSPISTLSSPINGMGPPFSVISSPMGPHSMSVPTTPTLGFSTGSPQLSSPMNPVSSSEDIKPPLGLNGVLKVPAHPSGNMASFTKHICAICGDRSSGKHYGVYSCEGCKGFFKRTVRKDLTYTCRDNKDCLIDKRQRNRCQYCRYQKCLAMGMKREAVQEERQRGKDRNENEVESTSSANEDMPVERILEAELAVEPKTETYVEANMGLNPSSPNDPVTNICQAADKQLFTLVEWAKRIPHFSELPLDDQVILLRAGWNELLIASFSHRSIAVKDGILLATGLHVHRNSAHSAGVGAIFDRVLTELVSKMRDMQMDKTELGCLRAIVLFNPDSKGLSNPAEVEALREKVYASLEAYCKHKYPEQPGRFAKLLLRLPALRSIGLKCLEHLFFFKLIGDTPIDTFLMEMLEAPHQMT

[3] = molecular target: T1, Retinoic acid receptor RXR-gamma; assay: Binding affinity to RXRgamma
[4] = molecular target: T3, Retinoic acid receptor RXR-beta (Homo sapiens, UniProt P28702); assay: Binding affinity to RXRbeta
T3 sequence (P28702 whole entry): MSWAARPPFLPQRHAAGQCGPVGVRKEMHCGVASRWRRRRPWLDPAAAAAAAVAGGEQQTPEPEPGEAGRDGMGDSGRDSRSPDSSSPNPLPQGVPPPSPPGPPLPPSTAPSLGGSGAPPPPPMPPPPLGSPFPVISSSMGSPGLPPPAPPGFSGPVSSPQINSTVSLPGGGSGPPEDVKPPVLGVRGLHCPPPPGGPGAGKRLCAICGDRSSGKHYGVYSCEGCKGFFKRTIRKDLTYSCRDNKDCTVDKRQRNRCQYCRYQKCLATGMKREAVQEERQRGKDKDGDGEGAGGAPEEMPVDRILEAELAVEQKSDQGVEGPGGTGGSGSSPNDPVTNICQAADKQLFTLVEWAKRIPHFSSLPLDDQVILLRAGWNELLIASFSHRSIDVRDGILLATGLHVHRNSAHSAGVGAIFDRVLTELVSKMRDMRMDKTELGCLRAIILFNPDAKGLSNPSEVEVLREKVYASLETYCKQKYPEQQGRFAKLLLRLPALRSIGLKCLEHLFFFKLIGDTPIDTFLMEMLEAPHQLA

[5] = molecular target: T3, Retinoic acid receptor RXR-beta; assay: Transactivation of RXRbeta in CV1 cells by cotransfection assay; type: functional, cell-based, CV-1; outline: as §1
[6] = molecular target: T2, Retinoic acid receptor RXR-alpha; assay: Binding affinity to RXRalpha

Row | Structure (SMILES) | EC50 ([1]; read-out: EC50) [nM] | EC50 ([2]; read-out: EC50) [nM] | Ki ([3]; read-out: Ki) [nM] | Ki ([4]; read-out: Ki) [nM] | EC50 ([5]; read-out: EC50) [nM] | Ki ([6]; read-out: Ki) [nM] | EC50 ([1]; cv-1) | EC50 ([2]; cv-1) | Ki [3] | Ki [4] | EC50 ([5]; cv-1) | Ki [6]
1 | CCCN(C/C=C/C(C)=C/C(=O)O)c1ccc2c(c1)C(C)(C)CCC2(C)C | 170 | 152 | 110 | 72 | 206 | 47 |  |  |  |  |  | 
2 | CCCCCCCCN(C/C=C/C(C)=C/C(=O)O)c1cc(C(C)(C)C)cc(C(C)(C)C)c1 | 35 |  | 221 | 126 |  | 122 |  | Not Active |  |  | Not Active | 
3 | CC(C)=CCN(C/C=C/C(C)=C/C(=O)O)c1cc(C(C)(C)C)cc2c1CCC2(C)C |  |  | 309 | 327 |  | 254 | Not Active | Not Active |  |  | Not Active | 
4 | CCCN(C/C=C/C(C)=C/C(=O)O)c1cc2c(cc1C)C(C)(C)CCC2(C)C | 223 | 231 | 211 | 161 | 212 | 18 |  |  |  |  |  | 
5 | CC(/C=C/CN(c1cc(C(C)(C)C)cc2c1CCC2(C)C)C(C)C)=C\C(=O)O | 262 | 252 | 121 | 301 | 216 | 67 |  |  |  |  |  | 
6 | CCCN(C/C=C/C(C)=C/C(=O)O)c1cc2c(cc1OC)C(C)(C)CCC2(C)C |  | 400 | 576 | 721 | 169 | 257 | Not Active |  |  |  |  | 
7 | CC(/C=C/[C@H]1CCCN1c1ccc2c(c1)C(C)(C)CCC2(C)C)=C\C(=O)O | 1260 |  | 202 | 188 | 1290 | 103 |  | Not Active |  |  |  | 
8 | CC(/C=C/CN(CC1CC1)c1cc(C(C)(C)C)cc2c1CCC2(C)C)=C\C(=O)O | 100 | 123 | 150 | 105 | 98 | 63 |  |  |  |  |  | 
9 | CCCCN(C/C=C/C(C)=C/C(=O)O)c1cc(C(C)(C)C)cc2c1CCC2(C)C | 50 | 53 | 31 | 60 | 52 | 21 |  |  |  |  |  | 
10 | CC(/C=C/CN(C)c1cc(C(C)(C)C)cc(C(C)(C)C)c1)=C\C(=O)O | 322 | 378 | 131 | 88 | 95 | 37 |  |  |  |  |  | 
11 | CC(/C=C/CN(Cc1ccccc1)c1cc(C(C)(C)C)cc(C(C)(C)C)c1)=C\C(=O)O |  |  | 207 | 238 |  | 121 | Not Active | Not Active |  |  | Not Active | 
12 | CC(/C=C/[C@@H]1CCCN1c1ccc2c(c1)C(C)(C)CCC2(C)C)=C\C(=O)O | 147 | 179 | 100 | 63 | 161 | 21 |  |  |  |  |  | 
13 | CCN(C/C=C/C(C)=C/C(=O)O)c1cc2c(cc1C)C(C)(C)CCC2(C)C | 125 | 64 | 99 | 152 | 117 | 42 |  |  |  |  |  | 

Next, values leading:

Row | EC50 ([1]; read-out: EC50) [nM] | EC50 ([2]; read-out: EC50) [nM] | Ki ([3]; read-out: Ki) [nM] | Ki ([4]; read-out: Ki) [nM] | EC50 ([5]; read-out: EC50) [nM] | Ki ([6]; read-out: Ki) [nM] | EC50 ([1]; cv-1) | EC50 ([2]; cv-1) | Ki [3] | Ki [4] | EC50 ([5]; cv-1) | Ki [6] | Structure (SMILES)
14 | 231 | 221 | 35 | 24 | 235 | 31 |  |  |  |  |  |  | CCN(C/C=C/C(C)=C/C(=O)O)c1cc(C(C)(C)C)cc(C(C)(C)C)c1
15 | 63 | 99 | 38 | 34 | 69 | 17 |  |  |  |  |  |  | CCCN(C/C=C/C(C)=C/C(=O)O)c1cc(C(C)(C)C)cc(C(C)(C)C)c1
16 |  |  |  |  |  |  | Not Active | Not Active | Not Active | Not Active | Not Active | Not Active | CC(/C=C/C(=O)Nc1cc(C(C)(C)C)cc(C(C)(C)C)c1)=C\C(=O)O
17 |  |  |  |  |  |  | Not Active | Not Active | Not Active | Not Active | Not Active | Not Active | CC(/C=C/C(=O)N(Cc1ccccc1)c1cc(C(C)(C)C)cc(C(C)(C)C)c1)=C\C(=O)O
18 | 19 | 22 | 10 | 12 | 21 | 8 |  |  |  |  |  |  | CCCN(C/C=C/C(C)=C/C(=O)O)c1cc(C(C)(C)C)cc2c1CCC2(C)C
19 | 128 | 216 | 162 | 185 | 239 | 103 |  |  |  |  |  |  | CCN(C/C=C/C(C)=C/C(=O)O)c1ccc2c(c1)C(C)(C)CCC2(C)C
20 |  |  |  |  |  | 529 | Not Active | Not Active | Not Active | Not Active | Not Active |  | CC(/C=C/CNc1cc(C(C)(C)C)cc(C(C)(C)C)c1)=C\C(=O)O
21 | 669 | 1000 | 299 | 605 | 151 | 644 |  |  |  |  |  |  | CCCN(C(=O)/C=C/C(C)=C/C(=O)O)c1cc(C(C)(C)C)cc(C(C)(C)C)c1
